According to ChEMBL document CHEMBL1145150, “Synthesis and biological activity of nitronyl nitroxide containing peptides” (J Med Chem, 2005):
Residues, ends and D or L forms follow the SMILES beside them. *: point of attachment. X1 = CC1(C)N(O)C(c2ccc(OCC(=O)*)cc2)=[N+]([O-])C1(C)C

Legend:
Rattus norvegicus [1] = assay: Thrombolytic activity (10.0 umol/kg) expressed as the reduction of thrombus mass determined in male wistar rats; assay type: functional
Outline: (§1)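 Male Wistar rats (200–300 g) were anesthetized with pentobarbital sodium (80.0 mg/kg i.p.). A steel helix was left for 15 min in 1.0 mL of carotid blood, then weighed. It was placed in a heparin-filled (50 IU/mL) polyethylene shunt into the left jugular vein. Heparin and then the test agent were injected through the shunt. Blood circulated 90 min, the helix was reweighed, and thrombus mass reduction was recorded (ANOVA).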

Oryctolagus cuniculus [2] = species on record: Oryctolagus cuniculus; assay: Effect (1.5 ug) on euglobulin clot lysis time determined using rabbit euglobulin; assay type: functional
Outline: (§2)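 Rabbit plasma was diluted 1:20 in distilled water and precipitated at pH 5.7 with 0.25% acetic acid for 30 min at 4 °C. It was spun at 2000g for 15 min, and the euglobulin pellet was resuspended to the original plasma volume in 50 mM sodium barbiturate buffer (pH 7.8; 1.66 mM CaCl₂, 0.68 mM MgCl₂, 93.96 mM NaCl). Saline, urokinase or test agent was added to the clots, and time to clot lysis was read in a microplate.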

Rattus norvegicus [3] = species on record: Rattus norvegicus; assay: Concentration of compound (1 umol/L) required to inhibit acetylcholine-induced vasorelaxation of rat aortic strip relative to control; assay type: functional, Aorta
Oryctolagus cuniculus [4] = species on record: Oryctolagus cuniculus; assay: Fibrinolytic activity (1.5 ug) determined in fibrinogen-agarose mixture coagulated with […] of thrombin; assay type: functional
Outline: (§3)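 Plates were cast from equal volumes of 0.3% rabbit fibrinogen and 0.95% agarose, both in 50 mM sodium barbiturate buffer (pH 7.8), clotted with thrombin (100 IU/mL) and held 30 min at 4 °C. Wells 5 mm across were punched and loaded with 30 µL of saline, urokinase or test agent. Fibrinolysis was expressed as lysis area.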

Oryctolagus cuniculus [5] = species on record: Oryctolagus cuniculus; assay: Effect (5 IU) on euglobulin clot lysis time determined using rabbit euglobulin; assay type: functional; outline: as §2
Oryctolagus cuniculus [6] = species on record: Oryctolagus cuniculus; assay: Fibrinolytic activity (5 IU)) determined in fibrinogen-agarose mixture coagulated with […] of thrombin; assay type: functional; outline: as §3
Rattus norvegicus [7] = assay: Thrombolytic activity (20 000 IU/kg) expressed as the reduction of thrombus mass determined in male wistar rats; assay type: functional, organism-based; outline: as §1
Oryctolagus cuniculus [8] = species on record: Oryctolagus cuniculus; assay: Fibrinolytic activity (0.2 ug) determined in fibrinogen-agarose mixture coagulated with […] of thrombin; assay type: functional; outline: as §3
PC-12 [9] = assay: Free radical scavenging activity of compound (200 uM) evaluated against hydrogen peroxide in PC12 cells; assay type: functional, cell-based; conditions: Rattus norvegicus
Outline: (§4)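 PC12 cells were grown in DMEM with 10% heat-inactivated horse serum, 5% FBS and 1.0 mM pyruvate at 37 °C and 5% CO₂. Cells were seeded at 20 000/well on poly-L-lysine and attached 24 h, then pretreated 1 h with 12.5–200 µM compound. Insults were: NO, 2 mM nitroprusside for 2 h, then 14 h in fresh medium; H₂O₂, 1 mM for 1 h; OH, 1 mM H₂O₂/30 µM Fe(II) for 1 h. Survival was read by MTT.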

PC-12 [10] = assay: Free radical scavenging activity of compound (200 uM) evaluated against OH in PC12 cells; assay type: functional, cell-based; conditions: Rattus norvegicus; outline: as §4
Oryctolagus cuniculus [11] = species on record: Oryctolagus cuniculus; assay: Fibrinolytic activity (0.4 ug) determined in fibrinogen-agarose mixture coagulated with […] of thrombin; assay type: functional; outline: as §3
Oryctolagus cuniculus [12] = species on record: Oryctolagus cuniculus; assay: Effect (2.3 ug) on euglobulin clot lysis time determined using rabbit euglobulin; assay type: functional; outline: as §2
Rattus norvegicus [13] = assay: Thrombolytic activity (1 umol/kg) expressed as the reduction of thrombus mass determined in male wistar rats; assay type: functional; outline: as §1
Rattus norvegicus [14] = species on record: Rattus norvegicus; assay: Concentration of compound (0.01 umol/L) required to inhibit acetylcholine-induced vasorelaxation of rat aortic strip relative to control; assay type: functional, Aorta
Rattus norvegicus [15] = assay: Thrombolytic activity (5 umol/kg) expressed as the reduction of thrombus mass determined in male wistar rats; assay type: functional; outline: as §1
Oryctolagus cuniculus [16] = species on record: Oryctolagus cuniculus; assay: Effect (1.1 ug) on euglobulin clot lysis time determined using rabbit euglobulin; assay type: functional; outline: as §2
Rattus norvegicus [17] = assay: Thrombolytic activity (10 umol/kg) expressed as the reduction of thrombus mass determined in male wistar rats; assay type: functional; outline: as §1
Oryctolagus cuniculus [18] = species on record: Oryctolagus cuniculus; assay: Fibrinolytic activity (0.8 ug) determined in fibrinogen-agarose mixture coagulated with […] of thrombin; assay type: functional; outline: as §3
PC-12 [19] = assay: Free radical scavenging activity of compound (200 uM) evaluated against […] in PC12 cells; assay type: functional, cell-based; conditions: Rattus norvegicus
Oryctolagus cuniculus [20] = species on record: Oryctolagus cuniculus; assay: Effect (0.6 ug) on euglobulin clot lysis time determined using rabbit euglobulin; assay type: functional; outline: as §2
Rattus norvegicus [21] = species on record: Rattus norvegicus; assay: Concentration of compound (0.1 umol/L) required to inhibit acetylcholine-induced vasorelaxation of rat aortic strip relative to control; assay type: functional, Aorta
Rattus norvegicus [22] = assay: Thrombolytic activity (15.0 umol/kg) expressed as the reduction of thrombus mass determined in male wistar rats; assay type: functional; outline: as §1
Rattus norvegicus [23] = assay: Thrombolytic activity (5.0 umol/kg) expressed as the reduction of thrombus mass determined in male wistar rats; assay type: functional; outline: as §1
PC-12 [24] = assay: Free radical scavenging activity of compound (50 uM) evaluated against […] in PC12 cells; assay type: functional, cell-based; conditions: Rattus norvegicus
Oryctolagus cuniculus [25] = species on record: Oryctolagus cuniculus; assay: Fibrinolytic activity (0.7 ug) determined in fibrinogen-agarose mixture coagulated with […] of thrombin; assay type: functional; outline: as §3
PC-12 [26] = assay: Free radical scavenging activity of compound (50 uM) evaluated against hydrogen peroxide in PC12 cells; assay type: functional, cell-based; conditions: Rattus norvegicus; outline: as §4
Oryctolagus cuniculus [27] = species on record: Oryctolagus cuniculus; assay: Effect (2.1 ug) on euglobulin clot lysis time determined using rabbit euglobulin; assay type: functional; outline: as §2
PC-12 [28] = assay: Free radical scavenging activity of compound (50 uM) evaluated against OH in PC12 cells; assay type: functional, cell-based; conditions: Rattus norvegicus; outline: as §4

`C[C@H](NC(=O)[C@@H]1CCCN1C(=O)[C@H](CCCN=C(N)N)NC(=O)[C@@H](N)CCC(N)=O)C(=O)N[C@@H](CCCCN)C(=O)O` (H-QRPAK-OH) was tested, and the Reduction (Rattus norvegicus [1]) was 21.17 mg, the ECLT (Oryctolagus cuniculus [2]) was 93.01 min and the Inhibition (Rattus norvegicus [3]) was 8.9%. For the same compound, the Lysis area (Oryctolagus cuniculus [4]) was 223.99 mm.mm.
UROKINASE was tested, and the ECLT (Oryctolagus cuniculus [5]) was 126 min, the Lysis area (Oryctolagus cuniculus [6]) was 224 mm.mm and the Reduction (Rattus norvegicus [7]) was 25.4 mg.
With `C[C@H](NC(=O)[C@@H]1CCCN1C(=O)[C@H](CCCN=C(N)N)NC(=O)[C@H](CCC(N)=O)NC(=O)COc1ccc(C2=[N+]([O-])C(C)(C)C(C)(C)N2O)cc1)C(=O)N[C@@H](CCCCN)C(=O)O` (X1-QRPAK-OH) the Lysis area (Oryctolagus cuniculus [8]) was 195.38 mm.mm, the EC50 (PC-12 [9]) was 74.6 µM and the EC50 (PC-12 [10]) was 94.2 µM. It also gave a Lysis area (Oryctolagus cuniculus [11]) of 215.12 mm.mm, an ECLT (Oryctolagus cuniculus [12]) of 100.09 min and a Reduction (Rattus norvegicus [13]) of 16.4 mg. For the same compound, the Inhibition (Rattus norvegicus [14]) was 68.3%, the Reduction (Rattus norvegicus [15]) was 20.43 mg and the ECLT (Oryctolagus cuniculus [16]) was 117.96 min. For the same compound, the Reduction (Rattus norvegicus [17]) was 28.85 mg, the Inhibition (Rattus norvegicus [3]) was 95.6% and the Lysis area (Oryctolagus cuniculus [18]) was 230.15 mm.mm. It also gave an EC50 (PC-12 [19]) of 91.8 µM, an ECLT (Oryctolagus cuniculus [20]) of 136 min and an Inhibition (Rattus norvegicus [21]) of 80.1%.
Compound `C[C@H](NC(=O)[C@@H]1CCCN1C(=O)[C@H](CCCN=C(N)N)NC(=O)CNC(=O)COc1ccc(C2=[N+]([O-])C(C)(C)C(C)(C)N2O)cc1)C(=O)N[C@@H](CCCCN)C(=O)O` (X1-GRPAK-OH) has a Lysis area (Oryctolagus cuniculus [8]) of 175.04 mm.mm, a Lysis area (Oryctolagus cuniculus [11]) of 196.87 mm.mm and a Reduction (Rattus norvegicus [1]) of 19.7 mg. The Reduction (Rattus norvegicus [22]) was 26.64 mg, the Reduction (Rattus norvegicus [23]) was 16.34 mg and the Inhibition (Rattus norvegicus [14]) was 69.3%. It also gave an EC50 (PC-12 [24]) of 92.3 µM, a Lysis area (Oryctolagus cuniculus [25]) of 217.35 mm.mm and an ECLT (Oryctolagus cuniculus [16]) of 126.51 min. The Inhibition (Rattus norvegicus [3]) was 96%, the EC50 (PC-12 [26]) was 25.4 µM and the ECLT (Oryctolagus cuniculus [20]) was 147.22 min. For the same compound, the Inhibition (Rattus norvegicus [21]) was 80.9%, the ECLT (Oryctolagus cuniculus [27]) was 105.01 min and the EC50 (PC-12 [28]) was 95.4 µM.
